From PMC3904296 (Journal of medicinal chemistry, 2013)

Tests used:
male NIH Swiss mice [1] = assay: Oral EtOH self-administration; type: in vivo; conditions: 10 mg/kg i.p. daily for 10 days
[2] = target: CB1Rs endogenously expressed in Neuro2A cells (Mus musculus, UniProt P47746); assay: Adenylyl cyclase assay in Neuro2A cells; type: cell-based; conditions: for antagonism of AC-inhibition produced by the CB1R full agonist 3: 1 μM concentration of antagonist, 10^−7 M concentration of 3, Figure 3B; for inhibition of AC-activity via CB1Rs (concentration-effect curves): Neuro2A cells, Figure 3A
Sequence of CB1Rs endogenously expressed in Neuro2A cells (P47746 whole entry): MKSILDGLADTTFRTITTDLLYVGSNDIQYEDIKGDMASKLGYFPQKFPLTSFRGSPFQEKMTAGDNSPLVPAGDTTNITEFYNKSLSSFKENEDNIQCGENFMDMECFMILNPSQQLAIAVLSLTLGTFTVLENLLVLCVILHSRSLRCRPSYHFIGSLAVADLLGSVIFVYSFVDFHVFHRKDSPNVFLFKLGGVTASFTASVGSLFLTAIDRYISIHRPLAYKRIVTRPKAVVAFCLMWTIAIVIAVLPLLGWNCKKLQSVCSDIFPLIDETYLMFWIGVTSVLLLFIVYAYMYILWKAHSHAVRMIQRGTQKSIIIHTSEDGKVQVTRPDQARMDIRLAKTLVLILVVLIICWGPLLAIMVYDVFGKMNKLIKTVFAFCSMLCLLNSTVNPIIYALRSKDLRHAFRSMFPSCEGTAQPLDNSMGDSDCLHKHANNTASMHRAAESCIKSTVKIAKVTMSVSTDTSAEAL

CB2Rs in CHO-hCB2 cells = CB2Rs in CHO-hCB2 cells (Homo sapiens, UniProt P34972); assay: Adenylyl cyclase assay in CHO-hCB2 cells; type: cell-based; conditions: Figure 4A
Sequence of CB2Rs in CHO-hCB2 cells (P34972 whole entry): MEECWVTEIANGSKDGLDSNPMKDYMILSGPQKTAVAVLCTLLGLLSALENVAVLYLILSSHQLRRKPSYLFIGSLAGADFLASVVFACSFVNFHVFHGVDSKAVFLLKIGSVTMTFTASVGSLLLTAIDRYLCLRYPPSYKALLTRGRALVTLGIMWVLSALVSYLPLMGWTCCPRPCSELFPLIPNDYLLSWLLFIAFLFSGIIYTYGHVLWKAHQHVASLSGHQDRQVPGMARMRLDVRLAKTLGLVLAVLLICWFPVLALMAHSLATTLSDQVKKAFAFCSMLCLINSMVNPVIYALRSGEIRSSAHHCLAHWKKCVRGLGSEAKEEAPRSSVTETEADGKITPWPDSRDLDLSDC

CHO-WT cells = assay: Adenylyl cyclase assay in CHO-WT cells not expressing CB2Rs; type: cell-based; conditions: Figure 4B
CB1Rs = conditions: cited from earlier work
male NIH Swiss mice [3] = assay: Thermoregulation assay; type: in vivo; conditions: 10 mg/kg intraperitoneal, Figure 5
Method in brief: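 Under isoflurane, a glass-encapsulated radiotelemetry probe was implanted in the peritoneal cavity. Mice recovered at least 7 days and were housed singly. On test days they were weighed, and baseline core temperature was recorded for at least 1 h. Drug or equal-volume vehicle was then injected, 4–8 mice per group. […] Data are mean ± SEM, analysed by one-way ANOVA with Tukey post-test.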

Structure (SMILES)	EtOH preference (two-bottle choice, 10% EtOH vs water) (male NIH Swiss mice [1])	body weight across the treatment period (male NIH Swiss mice [1])	total fluid consumption (male NIH Swiss mice [1])	antagonism of AC-inhibition produced by the CB1R full agonist 3 [2]	inhibition of AC-activity via CB1Rs (concentration-effect curves) [2]	inhibition of AC-activity at CB2Rs (concentration-effect curves) (CB2Rs in CHO-hCB2 cells)	modification of AC-activity in CHO-WT cells (CHO-WT cells)	intrinsic activity at CB1Rs in [35S]GTPγS functional assay (CB1Rs)	hypothermic effect (core body temperature) (male NIH Swiss mice [3])
Cc1c(C(=O)NN2CCCCC2)nn(-c2ccc(Cl)cc2Cl)c1-c1ccc(Cl)cc1 [rimonabant, reference compound]	decreased EtOH preference	decreased body weight	without altering total fluid intake						
CCCCn1cc(Cc2cccc3ccccc23)c2cccc(OC)c21 [Compound 27, 1-Butyl-7-methoxy-3-(naphthalen-1-ylmethyl)-1H-indole]	reduced EtOH preference	did not decrease body weight	without affecting total fluid consumption	antagonize AC-inhibition produced by CB1R-agonist	very little inhibition of AC-activity	40–50%	neither 27 nor 30 significantly modified AC-activity		
CCCCn1cc(C(=O)c2cccc3ccccc23)c2cccc(O)c21 [Compound 4, reference compound]					50–60%			lacks intrinsic activity	
CCCCn1cc(-c2ccc3ccccc3c2)c2cccc(OC)c21 [Compound 30, 1-Butyl-7-methoxy-3-(naphthalen-2-yl)-1H-indole]	reduced EtOH preference	did not decrease body weight	without affecting total fluid consumption	antagonize AC-inhibition produced by CB1R-agonist	very little inhibition of AC-activity	40–50%	neither 27 nor 30 significantly modified AC-activity		
CC1=CC[C@@H]2[C@@H](C1)c1c(O)cc(CC#CCCCNS(C)(=O)=O)cc1OC2(C)C [Compound O-2050, reference compound]				significantly antagonized AC-inhibition					
CCCCn1cc(C(=O)c2cccc3ccccc23)c2ccccc21 [Compound 3, (1-butyl-1H-indol-3-yl)(naphthalen-1-yl)methanone]									elicited a profound hypothermic effect
